A short description of test [1]: Antiproliferative activity against human Bel7402 cells assessed as inhibition of cell proliferation incubated for 48 hrs in presence of matrine by CCK8 assay. Format: functional, cell-based. Conditions: Bel-7402, 48 h. The gist of the method: (§1)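 Human A549 lung, Hela cervical, Bel-7402 hepatocellular and MCF-7 breast cancer cells, plus mouse embryo fibroblast NIH3T3, tested for anti-proliferative activity by CCK-8 assay. For the matrine combination tests, the chalcone and matrine were used at a 1:1 molar ratio; values given as IC50.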
On the technique in general: Tetrazolium assays rely on reduction of a dye to a coloured formazan, in cell work by metabolically active cells.

For test [2], the system named is MCF7. As to the kind of experiment: Antiproliferative activity against human MCF7 cells assessed as inhibition of cell proliferation incubated for 48 hrs in presence of matrine by CCK8 assay. Conditions: MCF7, 48 h. It is filed as functional, cell-based. The gist of the method: as §1
Test [3] has as its system HeLa. The experiment in a line: Antiproliferative activity against human HeLa cells assessed as inhibition of cell proliferation incubated for 48 hrs by CCK8 assay. Format: functional, cell-based. The essentials: as §1
Test [4] can be described thus: Antiproliferative activity against mouse NIH/3T3 cells assessed as inhibition of cell proliferation incubated for 48 hrs by CCK8 assay. Format: cell-based. Conditions: NIH3T3, 48 h. The gist of the method:
as §1

The subject of test [5] is A549. The experiment in a line: Antiproliferative activity against human A549 cells assessed as inhibition of cell proliferation incubated for 48 hrs by CCK8 assay. It is filed as functional, cell-based. Conditions: A549, 48 h. The gist of the method: as §1
Test [6] deals with MCF7. As to the kind of experiment: Antiproliferative activity against human MCF7 cells assessed as inhibition of cell proliferation incubated for 48 hrs by CCK8 assay. Conditions: MCF7, 48 h. It is filed as functional, cell-based. The essentials: as §1
For test [7], the system named is HeLa. The experiment in a line: Antiproliferative activity against human HeLa cells assessed as inhibition of cell proliferation incubated for 48 hrs in presence of matrine by CCK8 assay. It is filed as functional, cell-based. The essentials:
as §1

Test [8] deals with A549. The experiment in a line: Antiproliferative activity against human A549 cells assessed as inhibition of cell proliferation incubated for 48 hrs in presence of matrine by CCK8 assay. Format: functional, cell-based. Conditions: A549, 48 h. The essentials:
as §1

Test [9] deals with A549. The experiment in a line: Antitumor activity against human A549 cells xenografted in Balb/ca-nu mouse assessed as tumor growth inhibition at 5 mg/kg, iv dosed every 3 days for total of 7 dosing rounds measured on day 12 after treatment. Conditions: read-out: TGI. Format: functional. The gist of the method:
(§2)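 A549 xenograft in mice, dosed by tail vein injection every 3 days; vehicle saline plus 0.2% Tween 80. n = 8 per treatment group, 6 in the vehicle group. Mean ± SE.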
For orientation: Xenograft models place foreign cells or tissue in a host animal.

Test [10] relates to A549. As to the kind of experiment: Antitumor activity against human A549 cells xenografted in Balb/ca-nu mouse assessed as tumor growth inhibition at 5 mg/kg, iv dosed every 3 days for total of 7 dosing rounds measured on day 18 after treatment. It is filed as functional. Conditions: read-out: TGI. The essentials: as §2
The test system of test [11] is A549. As to the kind of experiment: Antitumor activity against human A549 cells xenografted in Balb/ca-nu mouse assessed as tumor growth inhibition at 5 mg/kg, iv dosed every 3 days for total of 7 dosing rounds measured on day 16 after treatment. Conditions: read-out: TGI. Format: functional. The essentials: as §2
The test system of test [12] is A549. As to the kind of experiment: Antitumor activity against human A549 cells xenografted in Balb/ca-nu mouse assessed as tumor growth inhibition at 10 mg/kg, iv dosed every 3 days for total of 7 dosing rounds measured on day 8 after treatment. Format: functional, organism-based. Also noted: dose 10 mg/kg. The essentials:
as §2

Test [13] relates to A549. As to the kind of experiment: Antitumor activity against human A549 cells xenografted in Balb/ca-nu mouse assessed as tumor growth inhibition at 5 mg/kg, iv dosed every 3 days for total of 7 dosing rounds measured on day 20 after treatment. It is filed as functional. Conditions: read-out: TGI. The essentials: as §2
The test system of test [14] is A549. As to the kind of experiment: Antitumor activity against human A549 cells xenografted in Balb/ca-nu mouse assessed as tumor growth inhibition at 5 mg/kg, iv dosed every 3 days for total of 7 dosing rounds measured on day 10 after treatment. Format: functional. Conditions: read-out: TGI. The gist of the method: as §2
Test [15] concerns A549. As to the kind of experiment: Antitumor activity against human A549 cells xenografted in Balb/ca-nu mouse assessed as tumor growth inhibition at 5 mg/kg, iv dosed every 3 days for total of 7 dosing rounds measured on day 14 after treatment. Format: functional. Conditions: read-out: TGI. The gist of the method: as §2
A short description of test [16]: Antiproliferative activity against human Bel7402 cells assessed as inhibition of cell proliferation incubated for 48 hrs by CCK8 assay. It is filed as functional, cell-based. Conditions: Bel-7402, 48 h. The essentials:
as §1

Test [17] has as its system A549. The experiment in a line: Induction of apoptosis in human A549 cells at 15 to 50 uM incubated for 24 hrs by Annexin V-FITC/propidium iodide double staining based flow cytometry. It is filed as functional. The essentials: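 A549 cells exposed for 24 h at three concentrations alongside a 0.1% DMSO control. Cells double-stained with Annexin V-FITC/propidium iodide and analysed by flow cytometry. Early apoptosis was read from the lower-right quadrant and late apoptosis from the upper-right, and both were summed. Done in triplicate, with statistics compared to control.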
A general note: A flow cytometer gives signals particle by particle.

Structures are written as SMILES. Active and inactive are the calls of the source. The calls are words filed in the database; no cut-off is given here.

These results are taken from ChEMBL document CHEMBL3425481, “Design, synthesis and anticancer activity of matrine-1H-1,2,3-triazole-chalcone conjugates” (Bioorg Med Chem Lett, 2015).

Usually IC50 stands for the concentration that gives 50% inhibition. As to `C#CCOc1ccc(C(=O)/C=C/c2ccccc2)c(O)c1`, the IC50 in test [1] was over 50 µM; in the test with MCF7 [2], over 50 µM; with HeLa [3], over 50 µM; in test [4], 66.6 µM; in the test with A549 [5], over 50 µM; with MCF7 [6] it was over 50 µM. Further, the IC50 in the test with HeLa [7] and with A549 [8] was over 50 µM throughout.
Consider `CC(=O)O[C@H]1C(=O)[C@@]2(C)[C@H]([C@H](OC(=O)c3ccccc3)[C@]3(O)C[C@H](OC(=O)[C@H](O)[C@@H](NC(=O)c4ccccc4)c4ccccc4)C(C)=C1C3(C)C)[C@]1(OC(C)=O)CO[C@@H]1C[C@@H]2O` [PACLITAXEL], for which the inhibition in vivo at 5 mg/kg in the test on A549 [9] is 70.4%; with A549 [10], 88.9%; in the test with A549 [11], 85.4%; in the test on A549 [13] it was 89.1%; in the test on A549 [14], 58.3%; with A549 [15], 79.5%. The values for the IC50 (in the test on HeLa [3]; in test [4]; with A549 [5]) were 0.38 µM, 20 µM and 2.82 µM, respectively. Besides, the TGI result in the test on A549 [12] is “Active”.
As to `O=C1CCC[C@@H]2[C@H]3CCCN4CCC[C@@H](CN12)[C@@H]34` [MATRINE], the 50% inhibitory concentration (IC50) (in the test with HeLa [3]; in the test with A549 [5]; in the test with MCF7 [6]; in [16]) was over 50 µM each time. The compound also had an Activity in the test on A549 [17] of 28.4%.
